# Test results as given in ChEMBL document CHEMBL2021809, “Synthesis, biological evaluation and molecular modeling study of pyrazole and pyrazoline derivatives as selective COX-2 inhibitors and anti-inflammatory agents. Part 2” (Bioorg Med Chem, 2012).
# Experiments:
# [1] = target: T1, Prostaglandin G/H synthase 1 (Ovis aries, UniProt P05979); test: Inhibition of ovine COX1 by enzyme immuno assay
# T1 sequence (P05979 whole entry): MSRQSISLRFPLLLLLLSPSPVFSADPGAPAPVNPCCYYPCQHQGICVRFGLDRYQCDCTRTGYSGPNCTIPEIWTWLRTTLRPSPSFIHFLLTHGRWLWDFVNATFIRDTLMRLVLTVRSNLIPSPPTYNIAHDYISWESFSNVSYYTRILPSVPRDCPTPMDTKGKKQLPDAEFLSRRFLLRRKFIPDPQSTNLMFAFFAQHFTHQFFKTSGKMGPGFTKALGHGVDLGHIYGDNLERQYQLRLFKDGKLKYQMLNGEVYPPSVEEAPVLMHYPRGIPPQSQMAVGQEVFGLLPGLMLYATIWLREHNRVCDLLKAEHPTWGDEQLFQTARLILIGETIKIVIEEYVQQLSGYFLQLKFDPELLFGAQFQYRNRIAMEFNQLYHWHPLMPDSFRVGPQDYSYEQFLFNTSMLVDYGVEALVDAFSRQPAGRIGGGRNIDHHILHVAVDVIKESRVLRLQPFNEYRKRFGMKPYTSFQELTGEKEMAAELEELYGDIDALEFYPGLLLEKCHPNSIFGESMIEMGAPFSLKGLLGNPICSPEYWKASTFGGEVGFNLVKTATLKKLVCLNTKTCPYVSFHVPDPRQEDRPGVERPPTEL
# Rattus norvegicus [2] = test: Antiinflammatory activity in rat assessed as inhibition of carrageenan-induced foot paw edema at 100 mg/kg, ip measured after 2 hrs; assay type: functional; conditions: route intraperitoneal
# Method in brief: (§1)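 Edema was induced in the rat paw with carrageenan. The read-out was percent reduction of edema at 2 h for each single dose. Test doses were 100 and 200 mg/kg. The reference agent was given at 50 and 100 mg/kg ip.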
# Rattus norvegicus [3] = test: Antiinflammatory activity in rat assessed as inhibition of carrageenan-induced foot paw edema at 200 mg/kg, ip measured after 2 hrs; assay type: functional; conditions: route intraperitoneal; method in brief: as §1
# Rattus norvegicus [4] = test: Antiinflammatory activity in ip dosed rat assessed as inhibition of carrageenan-induced foot paw edema measured after 2 hrs; assay type: functional
# Rattus norvegicus [5] = test: Antiinflammatory activity in rat assessed as inhibition of carrageenan-induced foot paw edema at 50 mg/kg, ip measured after 2 hrs; assay type: functional; conditions: route intraperitoneal; method in brief: as §1
IC50 [1] [µM],Compound,inhibition in vivo at 100 mg/kg (Rattus norvegicus [2]) [%],inhibition in vivo at 200 mg/kg (Rattus norvegicus [3]) [%],ED50 (Rattus norvegicus [4]) [µmol/kg],inhibition in vivo at 50 mg/kg (Rattus norvegicus [5]) [%]
> 50,O=C(/C(=C/c1ccccc1O)C(=O)C(F)(F)F)c1ccc(Cl)cc1,,,,
> 50,O=C(/C(=C/c1ccc(O)cc1)C(=O)C(F)(F)F)c1ccc(Cl)cc1,39.2,78.9,366,
> 50,COc1ccc(/C=C(/C(=O)c2ccc(Cl)cc2)C(=O)C(F)(F)F)cc1,26.3,52.4,528,
> 50,COc1ccc(/C=C(/C(=O)c2ccc(Cl)cc2)C(=O)C(F)(F)F)cc1OC,38.7,80.2,321,
> 50,O=C(/C(=C/c1cccc([N+](=O)[O-])c1)C(=O)C(F)(F)F)c1ccc(Cl)cc1,37.9,80,343,
> 50,O=C(/C(=C/c1ccco1)C(=O)C(F)(F)F)c1ccc(Cl)cc1,,,,
> 50,Oc1ccccc1/C=C1\C(c2ccc(Cl)cc2)=NN=C1C(F)(F)F,,,,
> 50,Oc1ccc(/C=C2\C(c3ccc(Cl)cc3)=NN=C2C(F)(F)F)cc1,35.3,81.4,370,
> 50,COc1ccc(/C=C2\C(c3ccc(Cl)cc3)=NN=C2C(F)(F)F)cc1,33.4,69.1,405,
> 50,COc1ccc(/C=C2\C(c3ccc(Cl)cc3)=NN=C2C(F)(F)F)cc1OC,42,88.7,298,
> 50,O=[N+]([O-])c1cccc(/C=C2\C(c3ccc(Cl)cc3)=NN=C2C(F)(F)F)c1,37.6,84.5,318,
> 50,FC(F)(F)C1=NN=C(c2ccc(Cl)cc2)/C1=C\c1ccco1,,,,
> 50,FC(F)(F)c1[nH]nc(-c2ccc(Cl)cc2)c1Cc1ccccc1,,,,
> 50,FC(F)(F)c1nn(-c2ccccc2)c(-c2ccc(Cl)cc2)c1/C=N/c1ccc(Br)cc1,25.2,61.1,335,
> 50,FC(F)(F)c1nn(-c2ccccc2)c(-c2ccc(Cl)cc2)c1/C=N/c1ccccc1Cl,,,,
> 50,O=[N+]([O-])c1ccc(/N=C/c2c(C(F)(F)F)nn(-c3ccccc3)c2-c2ccc(Cl)cc2)cc1,43.7,86.7,243,
> 50,FC(F)(F)c1cc(/N=C/c2c(C(F)(F)F)nn(-c3ccccc3)c2-c2ccc(Cl)cc2)cc(C(F)(F)F)c1,52,89.3,170,
> 50,N#CC(C#N)=Cc1c(C(F)(F)F)nn(-c2ccccc2)c1-c1ccc(Cl)cc1,,,,
> 50,O=C1Nc2ccc(F)cc2C12CC(c1ccc(Br)cc1)=NN2 (centres undefined),,,,
> 50,Cc1ccc(C2=NNC3(C2)C(=O)Nc2ccc(F)cc23)cc1 (centres undefined),,,,
,Cc1ccc(-c2cc(C(F)(F)F)nn2-c2ccc(S(N)(=O)=O)cc2)cc1 [CELECOXIB],83,,185,57
,O=C(O)Cc1ccccc1Nc1c(Cl)cccc1Cl [DICLOFENAC SODIUM],87.3,,198,48.7
